In the library only some 2.1% were active in any assay of this set; here they are far more common.
EBI2 block = blocks human EBI2 receptor beta-arrestin signaling. P32249. EBI2 beta-arrestin recruitment, luminescence, 7a,25-OHC stimulated. inhibition, % at 5 µM. 0.81% of 360,000 active; in the data active means inhibition above about 38%;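 further: enzyme fragment complementation signal reports receptor beta-arrestin coupling in cells; 0% = agonist plus DMSO wells and 100% = wells without agonist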
Target sequence (P32249 whole entry, looked up, the tested form may be a part): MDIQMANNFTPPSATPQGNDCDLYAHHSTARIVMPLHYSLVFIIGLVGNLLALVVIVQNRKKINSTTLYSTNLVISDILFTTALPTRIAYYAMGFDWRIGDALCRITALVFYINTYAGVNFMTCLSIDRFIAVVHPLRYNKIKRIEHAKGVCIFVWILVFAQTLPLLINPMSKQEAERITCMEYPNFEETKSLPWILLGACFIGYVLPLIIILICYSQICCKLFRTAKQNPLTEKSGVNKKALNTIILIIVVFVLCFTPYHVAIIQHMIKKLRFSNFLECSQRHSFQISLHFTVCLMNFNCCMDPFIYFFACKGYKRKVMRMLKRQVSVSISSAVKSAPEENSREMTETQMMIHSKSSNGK
APJ antagonist = blocks the human apelin receptor APJ. P35414. CHO-K1 APJ beta-arrestin complementation, luminescence. inhibition, % at 20 µM. 0.32% of 330,000 active;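 active means inhibition above about 40% at 20 µM, limit read from the data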;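 further: cells challenged with 10 nM apelin-13 agonist together with compound; plate controls were apelin-13 plus DMSO wells for no effect and DMSO wells lacking apelin-13 for full effect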
HTR2A ag = mouse HTR2A agonism via beta-arrestin recruitment; CHO-K1 mHTR2A beta-arrestin complementation, luminescence; percent of 30 µM serotonin response; activation, % at 7.6 µM; 0.66% of 360,000 active;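 active means activation above a run cutoff, the mean activation of all tested compounds plus 3 SD, cut at about 14% in these data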;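 further: 0% = plate median of compound wells and 100% = 30 µM serotonin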
CCR6 antag = CCR6 (human) receptor antagonism. P51684. 0.49% of 340,000 active. CHO-K1 CCR6 PathHunter beta-arrestin, luminescence, CCL20-stimulated. inhibition, % at 20 µM;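 active means compounds whose inhibition of the agonist-driven luminescence signal at 20 µM reaches about 50%, limit read from the data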;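 further: cells stimulated with CCL20 at 14 nM final; plate controls were DMSO with CCL20 for no effect and DMSO without agonist for full effect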
CXCR6 inh = blocks human CXCR6 beta-arrestin recruitment. AID 602244. inhibition, % at 20 µM. O00574. 0.36% of 360,000 active. CHO-K1 PathHunter CXCR6 beta-arrestin, luminescence; in the data active means inhibition above about 34%, passing the limit was not always enough;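 further: antagonist mode with CXCL16 agonist at 10 nM final; 0% = 10 nM CXCL16 with DMSO and 100% = unstimulated wells without agonist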
APJ agonist = agonists of human APJ apelin receptor; P35414; CHO-K1 APJ PathHunter beta-arrestin, luminescence; 0% DMSO wells, 100% apelin; activation, % at 20 µM; 0.11% of 330,000 active;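 active means activation more than six SD over the plate average, tested at 20 µM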;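 further: 0% = DMSO alone and 100% = apelin-13 at 10 nM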
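Assay system: engineered CHO-K1 APJ arrestin reporter cells; Amount: 1000 CHO-K1 reporter cells seeded per well; Dosing: one dose, 20 µM compound, 1% DMSO; Times: compound stimulation 90 min at 25 °C, detection 60 min; Measured by: luminescent beta-gal fragment complementation, chemiluminescent substrate; Read-out: APJ–arrestin association signal; Controls: DMSO vs Apelin-13 10 nM.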
EBI2 conf = confirmation of human EBI2 receptor antagonists. AID 651997. shares compounds with EBI2 block. 29% of 2,400 active. inhibition, % at 5 µM. EBI2 beta-arrestin luminescence, 7a,25-OHC antagonism;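 active means inhibition of at least 50%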
EBI2 ag = counter-screen for EBI2 antagonists: EBI2 agonist activity; shares compounds with EBI2 block; AID 652000; EBI2-expressing cells, agonist mode, luminescence, 60 min; 0% vehicle, 100% 7α,25-dihydroxycholesterol control; activation, % at 5 µM; 2,400 tested, under 10 active;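 active means activation of at least 50%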
bGal cs = beta-galactosidase inhibition counter-screen | shares compounds with EBI2 block | 1% of 2,400 active | purified beta-galactosidase, luminescent Galacton Star, 15 min | inhibition, % at 5 µM;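 active means replicate-average signal at least 3 plate SD below neutral wells, shown as high inhibition, flagging enzyme-inhibiting false positives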;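 further: 0% = DMSO wells with enzyme and 100% = wells lacking enzyme; higher means stronger loss of beta-gal luminescence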
* marks the source's active call; other numbers are inactive results; . = no result given.

SMILES	EBI2 block	APJ antagonist	HTR2A ag	CCR6 antag	CXCR6 inh	APJ agonist	EBI2 conf	EBI2 ag	bGal cs
COc1ccc(NC(=O)c2sc3nc(N4CCOCC4)c4c(c3c2N)CCCC4)cc1	21	.	-1	.	5	.	.	.	.
Cc1oc2ccc(O)cc2c1C(=O)c1ccc([N+](=O)[O-])cc1	-17	-48	2	2	-26	10	.	.	.
CCCC(=O)Nc1ccc(C(=O)/C=C/c2ccc(SC)cc2)cc1	44*	3	-8	4	-4	0	38	0	6
CCOC(=O)C1CCN(C(=O)COc2ccc(Br)cc2C)CC1	32	-2	0	0	2	-1	.	.	.
Nc1sc(-c2ccccc2)cc1C(=O)N1CCNCC1	46*	.	-7	.	.	.	33	0	10
Cc1ccc(C)c(S(=O)(=O)N2CCN(C(=O)c3cnccn3)CC2)c1	4	13	1	-3	4	-2	.	.	.
Cc1ccc(S(=O)(=O)NC(=O)CSc2nc3ccccc3s2)cc1	-7	14	0	-11	-8	-6	.	.	.
O=C(/C=C/c1cccc(F)c1)c1ccc(N2CCOCC2)cc1	58*	0	-6	27	10	-5	38	0	3
O=S1(=O)CCO[C@H]2Cc3ccccc3[C@H]2N1Cc1ccccc1Br	0	14	-5	12	1	1	.	.	.
Cc1ccc(C)c(Oc2cc(NC(=O)CCCn3nc(C)c([N+](=O)[O-])c3C)cc([N+](=O)[O-])c2)c1	44*	-1	-1	22	-2	0	24	0	7
O=C1CC(c2ccc(F)cc2)CC2=C1C=Nc1ccccc1N2 (centres undefined)	81*	29	-2	2	-7	-5	43	1	7
O=c1n(Cc2ccccc2)c2cc(Cl)cnc2n1Cc1ccccc1	71*	29	-6	19	8	-3	50*	0	6
Clc1ccccc1CN(Cc1ccccc1)C(c1cccs1)c1nnnn1C1CCCC1 (centres undefined)	30	5	-5	8	1	0	.	.	.
CCOC(=O)C1CCN(C(=O)c2cc3cc(Cl)ccc3[nH]2)CC1	89*	5	-1	5	-5	-5	67*	2	3
O=C(CSc1ccc(Cl)cc1)N1CCC(c2nc3ccccc3s2)CC1	82*	-30	-2	5	0	-3	66*	1	-8
CCOC(=O)C1CCN(C(=O)CSc2ccc(Br)cc2)CC1	84*	-11	-1	1	7	-2	54*	1	5
Cc1nc2c(cc1N)nc(C)n2Cc1ccccc1	-7	1	9	2	-6	0	.	.	.
N#C/C(=C(/O)c1ccc(Br)s1)c1nc2ccccc2[nH]1	0	13	-4	13	3	-4	.	.	.
COc1ccc2oc(C(=O)N3CCN(S(=O)(=O)c4ccc(F)cc4)CC3)c(C)c2c1	25	1	3	13	4	0	.	.	.
O=C(CSC1CN(C(c2ccccc2)c2ccccc2)C1)N/N=C/c1ccccc1	49*	-4	8	16	11	-4	35	-1	-10
O=C(NCCOc1ccc(Cl)cc1)c1cccc(S(=O)(=O)N2CCCC2)c1	56*	15	4	15	-6	-2	47	-1	-10
COc1ccccc1N1CCN(c2ccc(S(=O)(=O)N3CCN(C)CC3)cn2)CC1	-2	15	-2	11	-2	-1	.	.	.
Cc1ccc(/C=C\c2nccc3c2[nH]c2ccccc23)cc1	74*	-7	-7	-19	-13	-3	46	-1	-8

High-throughput results (PubChem)
